KCNQ1 pot: potentiators or activators of human KCNQ1 potassium channel | hit rate 0.35% among 310,000 | P51787 | CHO-K1 KCNQ1, thallium flux FluxOR fluorescence; hits give high values | B-score at 10 µM | AID 2648;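 active = fluorescence ratio B-score, a plate-corrected score, at least three library SD, with initial intensity B-score within 5 SD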
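Material: CHO-K1 cells stably expressing KCNQ1. Medium: assay buffer for compound exposure, DMSO matched across wells. Reagent: K+/Tl+ depolarizing stimulus. Compound dosing: single-concentration screen. Times: 37 °C overnight plating, 90-min dark dye load, 20-min compound pretreatment. Technique: FluxOR Tl+ flux fluorescence.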
Kir21 block: blocks the mouse Kir2.1 inward-rectifier potassium channel; hit rate 0.85% among 310,000; B-score at 10 µM; HEK293-Kir2.1, FluxOR thallium flux fluorescence; hits give low values; AID 1672;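 active = fluorescence ratio B-score at or below minus 3 SD of library scores, with starting-brightness B-score within 2 SD, cut at about -4.2 in these data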;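 also: channel flux triggered by added potassium and thallium sulfate stimulus; B-score of peak minus minimum fluorescence over baseline after thallium stimulus; more negative B-score means stronger Kir2.1 block with less thallium influx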
KCNK3 inh: human KCNK3 channel inhibition, primary screen; O14649; CHO-KCNK3 thallium flux, FluxOR fluorescence; hits give low values; B-score at 10 µM; hit rate 0.84% among 340,000;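 active = B-score under library mean minus 4 SD, starting fluorescence ratio at most library mean plus 5 SD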;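 also: more negative B-score means stronger inhibition of thallium flux through KCNK3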
KCNQ1 inh: blocks the human KCNQ1 potassium channel | P51787 | CHO-K1 KCNQ1, FluxOR thallium flux fluorescence; hits give high values | B-score at 10 µM | hit rate 1.3% among 310,000 | AID 2642;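 active = compounds whose thallium flux B-score, printed positive for inhibition, exceeds three library SD while starting fluorescence stays within three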;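 also: channel opened by potassium depolarization with thallium stimulus after 20 min compound exposure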
hERG rescue: hERG (human) protection from proarrhythmic block | Q12809 | CHO-hERG, FluxOR thallium flux, dofetilide IC70 present | activation (rescue from dofetilide block), less the hit threshold, % at 10 µM | hit rate 0.51% among 310,000 | AID 1511;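 active = activation above the mean of controls blocked by dofetilide plus 5 SD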;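 also: thallium influx through hERG after potassium depolarization seen as dye fluorescence rise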
Target sequence (Q12809 whole entry, looked up): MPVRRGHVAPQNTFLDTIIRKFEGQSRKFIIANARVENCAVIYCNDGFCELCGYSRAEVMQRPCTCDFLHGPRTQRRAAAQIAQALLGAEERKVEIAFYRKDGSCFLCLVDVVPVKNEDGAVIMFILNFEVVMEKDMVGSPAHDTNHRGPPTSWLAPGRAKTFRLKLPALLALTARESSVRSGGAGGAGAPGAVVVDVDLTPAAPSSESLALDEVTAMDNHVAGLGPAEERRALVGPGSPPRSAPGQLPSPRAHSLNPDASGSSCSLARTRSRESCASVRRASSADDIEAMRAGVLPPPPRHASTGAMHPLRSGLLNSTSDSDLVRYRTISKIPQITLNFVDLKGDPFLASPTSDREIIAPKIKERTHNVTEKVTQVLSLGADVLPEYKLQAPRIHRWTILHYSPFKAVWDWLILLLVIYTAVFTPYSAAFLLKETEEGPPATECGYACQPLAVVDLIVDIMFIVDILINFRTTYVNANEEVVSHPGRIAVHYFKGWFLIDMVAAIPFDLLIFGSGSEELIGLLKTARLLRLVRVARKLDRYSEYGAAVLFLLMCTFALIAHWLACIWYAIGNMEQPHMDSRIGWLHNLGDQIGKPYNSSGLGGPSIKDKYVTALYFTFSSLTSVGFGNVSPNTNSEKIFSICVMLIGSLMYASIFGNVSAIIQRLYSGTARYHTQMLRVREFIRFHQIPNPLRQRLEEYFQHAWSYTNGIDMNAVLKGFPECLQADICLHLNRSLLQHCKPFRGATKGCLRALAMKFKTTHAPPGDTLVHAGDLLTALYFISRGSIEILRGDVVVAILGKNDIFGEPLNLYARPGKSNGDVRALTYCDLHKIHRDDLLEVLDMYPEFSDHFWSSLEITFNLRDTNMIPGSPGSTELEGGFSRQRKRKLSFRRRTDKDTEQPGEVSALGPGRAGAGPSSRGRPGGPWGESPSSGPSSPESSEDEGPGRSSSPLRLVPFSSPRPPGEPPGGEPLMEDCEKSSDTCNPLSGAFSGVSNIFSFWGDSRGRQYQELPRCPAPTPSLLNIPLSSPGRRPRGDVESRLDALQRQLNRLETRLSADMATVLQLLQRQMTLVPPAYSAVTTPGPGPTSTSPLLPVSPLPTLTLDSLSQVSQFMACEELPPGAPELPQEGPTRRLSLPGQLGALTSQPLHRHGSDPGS
KCNK9 block: human KCNK9 channel inhibition | Q9NPC2 | HEK293 KCNK9, FluxOR thallium flux fluorescence; hits give low values | B-score at 10 µM | hit rate 1.2% among 310,000 | AID 488922;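 active = ratio B-score over 3 SD below the library mean, with starting fluorescence within 5 SD of its mean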;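 also: negative B-score means less thallium flux so channel inhibition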
KCNK9 inh conf: confirmation of human KCNK9 potassium channel inhibitors. shares compounds with KCNK9 block. hit rate 43% among 4,900. inhibition, % at 10 µM. HEK293 KCNK9 cells, FluxOR thallium flux fluorescence;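 active = thallium signal inhibited by more than 5 SD of the compound-free buffer control wells, on both duplicate plates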;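 also: 0% = assay buffer control wells without compound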
Kir21 sel: tests whether KCNK9 modulators also affect mouse Kir2.1; inhibition, % at 10 µM; AID 492993; shares compounds with KCNK9 block; Kir2.1 cells, FluxOR thallium flux fluorescence; hit rate 4% among 4,900;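 active = thallium signal drop more than 5 SD beyond the mean of the no-compound control wells, seen in both duplicate plates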;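 also: signal is fluorescence rise after thallium addition divided by baseline fluorescence; plate controls were assay buffer only for no effect and full block by chlorpromazine control for full effect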
HEK293 Tl ctr: second counter-screen for KCNK9 modulators: effect in non-induced cells; hit rate 40% among 4,900; shares compounds with KCNK9 block; non-induced KCNK9-HEK293, FluxOR thallium flux; inhibition, % at 10 µM;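 active = thallium signal drop beyond 5 SD of the untreated control mean, on both duplicate plates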;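 also: plate controls were buffer only IC0 wells for no effect and SID17386958 at its maximal inhibitory level for full effect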
Numbers without * were called inactive. An excerpt weighted towards active compounds, which were near 3.7% of everything screened.

COc1ccc(Cl)cc1NC(=O)CSc1nc(N2CCCCC2)nc(N2CCCCC2)n1 was read as KCNQ1 pot inactive, Kir21 block -0.62, KCNK3 inh inactive, KCNQ1 inh inactive, hERG rescue -2.3, KCNK9 block -10.9*, KCNK9 inh conf 35.5%*, Kir21 sel inactive and HEK293 Tl ctr 25.5%*.
`CC1CN(C(=S)SCCN2C(=O)CCC2=O)CC(C)O1` (stereo not drawn) gave KCNQ1 pot inactive, Kir21 block 0.08, KCNK3 inh inactive, KCNQ1 inh inactive, hERG rescue -3.7 and KCNK9 block inactive.
For COc1ccc(-c2cc(C)nc3c(-c4ccccc4)cnn23)cc1 the results were KCNQ1 pot inactive, Kir21 block -1.05, KCNK3 inh inactive, KCNQ1 inh inactive, hERG rescue -19.7, KCNK9 block -9.51*, KCNK9 inh conf 57.5%*, Kir21 sel inactive and HEK293 Tl ctr 51.0%*.
Screening CCCCNC(=O)c1c(CSc2ccc(Cl)cc2)noc1C(=O)NCc1ccccc1 returned KCNQ1 pot inactive, Kir21 block 1.29, KCNK3 inh inactive, KCNQ1 inh inactive, hERG rescue -12.5, KCNK9 block inactive, KCNK9 inh conf inactive, Kir21 sel inactive and HEK293 Tl ctr inactive.
O=[N+]([O-])c1ccc(Cl)cc1CNc1ccc(F)c(F)c1 was read as KCNQ1 pot inactive, Kir21 block -1.46, KCNK3 inh inactive, KCNQ1 inh inactive, hERG rescue -12.1, KCNK9 block -8.46*, KCNK9 inh conf 33.0%*, Kir21 sel inactive and HEK293 Tl ctr 27.0%*.
Screening O=C(CSc1ccccc1F)NCC(c1cccs1)N1CCOCC1 (stereo not drawn) returned KCNK3 inh inactive.
`C/C(CCc1oc2ccccc2c1-c1ccc(C)o1)=N/O` gave KCNQ1 pot inactive, Kir21 block -0.83, KCNK3 inh inactive, KCNQ1 inh inactive, hERG rescue -6.2 and KCNK9 block inactive.
For Cc1cccc(OCCCC(=O)N2CCCc3ccccc32)c1C the results were KCNQ1 pot inactive, Kir21 block -0.4, KCNK3 inh inactive, KCNQ1 inh inactive, hERG rescue -16.7, KCNK9 block inactive, KCNK9 inh conf inactive, Kir21 sel inactive and HEK293 Tl ctr inactive.
For CCOc1cc(N2CCOCC2)c(OCC)cc1NC(=O)c1c(C)noc1C the results were KCNK3 inh inactive.
Screening CCn1nc(C(=O)OCC(=O)c2cc(C)n(Cc3cccs3)c2C)c2ccccc2c1=O returned KCNQ1 pot inactive, Kir21 block -0.1, KCNK3 inh inactive, KCNQ1 inh inactive, hERG rescue -17.1, KCNK9 block inactive, KCNK9 inh conf inactive, Kir21 sel inactive and HEK293 Tl ctr inactive.
For CCOC(=O)C(=CNc1ccc(S(N)(=O)=O)cc1)C(=O)OCC the results were KCNQ1 pot inactive, Kir21 block 0.98, KCNK3 inh inactive, KCNQ1 inh inactive, hERG rescue -7.9 and KCNK9 block inactive.
Screening Cc1cc(C(=O)Nc2sc3c(c2C#N)CCC(C)C3)no1 (stereo not drawn) returned KCNQ1 pot inactive, Kir21 block -0.29, KCNK3 inh inactive, KCNQ1 inh inactive, hERG rescue -6.7 and KCNK9 block inactive.
O=C(NCC1CCCO1)c1csc(Nc2cccc3ccccc23)n1 (stereo not drawn) was read as KCNQ1 pot inactive, Kir21 block 2.29, KCNK3 inh inactive, KCNQ1 inh inactive, hERG rescue -7.2, KCNK9 block -9.19*, KCNK9 inh conf 42.0%*, Kir21 sel inactive and HEK293 Tl ctr inactive.
`CC1CCCC(CC(N)=O)CC1` (stereo not drawn) gave KCNK3 inh inactive.
N#C/C(C(=O)Nc1ccc(Cl)cc1)=C(/S)Nc1ccccc1 was read as KCNQ1 pot inactive, Kir21 block -0.55, KCNK3 inh inactive, KCNQ1 inh inactive, hERG rescue -2.6, KCNK9 block inactive, KCNK9 inh conf inactive, Kir21 sel inactive and HEK293 Tl ctr inactive.
Screening CCCCN1C(=O)/C(=C2/Sc3ccc(OC)cc3N2CC)SC1=S returned KCNQ1 pot inactive, Kir21 block 0.42, KCNK3 inh inactive, KCNQ1 inh inactive, hERG rescue -0.8 and KCNK9 block inactive.
Screening COc1ccc(Cl)cc1S(=O)(=O)N1CCN(C)CC1 returned KCNQ1 pot inactive, Kir21 block -1.7, KCNK3 inh inactive, KCNQ1 inh inactive, hERG rescue -6.9 and KCNK9 block inactive.
Screening NS(=O)(=O)c1ccc(CCNC(=O)CSc2ccc([N+](=O)[O-])cc2)cc1 returned KCNQ1 pot inactive, Kir21 block -0.01, KCNK3 inh inactive, KCNQ1 inh inactive, hERG rescue -8.7 and KCNK9 block inactive.
For CC(C)CCN(CCC(C)C)CC(O)Cn1c2ccccc2c(=O)c2ccccc21 (stereo not drawn) the results were KCNQ1 pot inactive, Kir21 block -1.67, KCNK3 inh inactive, KCNQ1 inh inactive, hERG rescue -4.9, KCNK9 block -8.11*, KCNK9 inh conf 42.5%*, Kir21 sel inactive and HEK293 Tl ctr 27.5%*.
`O=C(Cn1cc(COc2ccc(Br)cc2[N+](=O)[O-])nn1)c1ccc(O)cc1` gave KCNK3 inh inactive.
`CC(C)(C)c1ccc(SCCc2cccnc2)cc1` gave KCNQ1 pot inactive, Kir21 block -0.54, KCNK3 inh inactive, KCNQ1 inh inactive, hERG rescue 0.3, KCNK9 block inactive, KCNK9 inh conf inactive, Kir21 sel inactive and HEK293 Tl ctr inactive.
Screening CCOC(=O)COc1ccc(/C=C2/SC(=Nc3ccccc3)N(Cc3cccnc3)C2=O)cc1OC returned KCNQ1 pot inactive, Kir21 block 1.27, KCNK3 inh inactive, KCNQ1 inh inactive, hERG rescue -12.6, KCNK9 block inactive, KCNK9 inh conf inactive, Kir21 sel inactive and HEK293 Tl ctr inactive.

Screening results as filed in PubChem BioAssay.
